# Test results reported in ChEMBL document CHEMBL3627671, “Novel derivatives of nitro-substituted salicylic acids: Synthesis, antimicrobial activity and cytotoxicity” (Bioorg Med Chem, 2015).
# pIC50: −log10 of the molar value.
# Experiments:
# [1] = tested on: Mycobacterium tuberculosis; experiment: Antimycobacterial activity against Mycobacterium tuberculosis H37Rv 331/88 after 14 days; format: functional; conditions: H37Rv 331/88, 336 h
# [2] = tested on: Mycobacterium tuberculosis; experiment: Antimycobacterial activity against Mycobacterium tuberculosis H37Rv 331/88 after 21 days; format: functional; conditions: H37Rv 331/88, 504 h
# Mycobacterium avium [3] = experiment: Antimycobacterial activity against Mycobacterium avium 330/80 after 14 days; format: functional; conditions: 330/80, 336 h
# Mycobacterium avium [4] = experiment: Antimycobacterial activity against Mycobacterium avium 330/80 after 21 days; format: functional; conditions: 330/80, 504 h
# Mycobacterium kansasii [5] = experiment: Antimycobacterial activity against Mycobacterium kansasii 235/80 after 7 days; format: functional; conditions: 235/80, 168 h
# Outline: (§1)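 Šula's semisynthetic medium micromethod at 37 °C, read after 7, 14 and 21 days. The 1.0 McFarland suspension was diluted 10^-4. MIC determined. 6509/96 is a clinical isolate.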
# Mycobacterium kansasii [6] = experiment: Antimycobacterial activity against Mycobacterium kansasii 235/80 after 14 days; format: functional; conditions: 235/80, 336 h; outline: as §1
# Mycobacterium kansasii [7] = experiment: Antimycobacterial activity against Mycobacterium kansasii 235/80 after 21 days; format: functional; conditions: 235/80, 504 h; outline: as §1
# Mycobacterium kansasii [8] = experiment: Antimycobacterial activity against Mycobacterium kansasii 6509/96 after 7 days; format: functional; conditions: 6509/96, 168 h; outline: as §1
# Mycobacterium kansasii [9] = experiment: Antimycobacterial activity against Mycobacterium kansasii 6509/96 after 14 days; format: functional; conditions: 6509/96, 336 h; outline: as §1
# Mycobacterium kansasii [10] = experiment: Antimycobacterial activity against Mycobacterium kansasii 6509/96 after 21 days; format: functional; conditions: 6509/96, 504 h; outline: as §1
# Staphylococcus aureus [11] = experiment: Antibacterial activity against Staphylococcus aureus CCM 4516/08 after 24 hrs by microdilution broth method; format: functional; conditions: CCM 4516/08, 24 h
# Staphylococcus aureus [12] = experiment: Antibacterial activity against Staphylococcus aureus CCM 4516/08 after 48 hrs by microdilution broth method; format: functional; conditions: CCM 4516/08, 48 h
# Staphylococcus aureus [13] = experiment: Antibacterial activity against methicillin-resistant Staphylococcus aureus H 5996/08 after 24 hrs by microdilution broth method; format: functional; conditions: H 5996/08, 24 h
# Staphylococcus aureus [14] = experiment: Antibacterial activity against methicillin-resistant Staphylococcus aureus H 5996/08 after 48 hrs by microdilution broth method; format: functional; conditions: H 5996/08, 48 h
# [15] = tested on: Staphylococcus epidermidis; experiment: Antibacterial activity against Staphylococcus epidermidis H 6966/08 after 24 hrs by microdilution broth method; format: functional; conditions: H 6966/08, 24 h
# Outline: (§2)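 Mueller-Hinton broth microdilution (modified M07-A07), pH 7.4 (±0.2). Compounds dissolved in DMSO, tested at final 500 to 0.49 µmol/L. Inoculum in sterile water matched to 0.5 McFarland. Incubated in the dark, humid atmosphere, 35 °C, read at 24 and 48 h visually and at 540 nm. MIC taken as ≥95% growth reduction (IC95) versus control.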
# [16] = tested on: Staphylococcus epidermidis; experiment: Antibacterial activity against Staphylococcus epidermidis H 6966/08 after 48 hrs by microdilution broth method; format: functional; conditions: H 6966/08, 48 h; outline: as §2
# Enterococcus sp. [17] = experiment: Antibacterial activity against Enterococcus sp. J 14365/08 after 24 hrs by microdilution broth method; format: functional; conditions: J 14365/08, 24 h; outline: as §2
# Enterococcus sp. [18] = experiment: Antibacterial activity against Enterococcus sp. J 14365/08 after 48 hrs by microdilution broth method; format: functional; conditions: J 14365/08, 48 h; outline: as §2
# Escherichia coli [19] = experiment: Antibacterial activity against Escherichia coli CCM4517 after 24 hrs by microdilution broth method; format: functional; conditions: CCM4517, 24 h; outline: as §2
# Escherichia coli [20] = experiment: Antibacterial activity against Escherichia coli CCM4517 after 48 hrs by microdilution broth method; format: functional; conditions: CCM4517, 48 h; outline: as §2
# Klebsiella pneumoniae [21] = experiment: Antibacterial activity against Klebsiella pneumoniae D 11750/08 after 24 hrs by microdilution broth method; format: functional; conditions: D 11750/08, 24 h; outline: as §2
# Klebsiella pneumoniae [22] = experiment: Antibacterial activity against Klebsiella pneumoniae D 11750/08 after 48 hrs by microdilution broth method; format: functional; conditions: D 11750/08, 48 h; outline: as §2
# Klebsiella pneumoniae [23] = experiment: Antibacterial activity against ESBL-positive Klebsiella pneumoniae J 14368/08 after 24 hrs by microdilution broth method; format: functional; conditions: J 14368/08, 24 h; outline: as §2
# Klebsiella pneumoniae [24] = experiment: Antibacterial activity against ESBL-positive Klebsiella pneumoniae J 14368/08 after 48 hrs by microdilution broth method; format: functional; conditions: J 14368/08, 48 h; outline: as §2
# Pseudomonas aeruginosa [25] = experiment: Antibacterial activity against Pseudomonas aeruginosa CCM 1961 after 24 hrs by microdilution broth method; format: functional; conditions: CCM 1961, 24 h; outline: as §2
# Pseudomonas aeruginosa [26] = experiment: Antibacterial activity against Pseudomonas aeruginosa CCM 1961 after 48 hrs by microdilution broth method; format: functional; conditions: CCM 1961, 48 h; outline: as §2
# Candida albicans [27] = experiment: Antifungal activity against Candida albicans ATCC 44859 after 24 hrs by microdilution broth method; format: functional; conditions: ATCC 44859, 24 h
# Outline: (§3)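 CLSI M27-A3 broth microdilution in RPMI 1640 with glutamine, buffered to pH 7.0 with MOPS; DMSO diluent. Yeast inoculum 5 × 10^3 ± 0.2 CFU/mL. Moulds grown on Sabouraud agar 3–10 days before spore harvest, final inoculum 0.5-5 × 10^4 CFU/mL, checked in a Bürker chamber. Incubated dark, humid, 35 °C, read at 24 and 48 h visually and at 540 nm. MIC taken as ≥80% (yeasts) or ≥50% (filamentous) growth reduction versus control.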
# Candida albicans [28] = experiment: Antifungal activity against Candida albicans ATCC 44859 after 48 hrs by microdilution broth method; format: functional; conditions: ATCC 44859, 48 h; outline: as §3
# Candida tropicalis [29] = experiment: Antifungal activity against Candida tropicalis 156 after 24 hrs by microdilution broth method; format: functional; conditions: Candida tropicalis, 156, 24 h; outline: as §3
# Candida tropicalis [30] = experiment: Antifungal activity against Candida tropicalis 156 after 48 hrs by microdilution broth method; format: functional; conditions: Candida tropicalis, 156, 48 h; outline: as §3
# Pichia kudriavzevii [31] = experiment: Antifungal activity against Candida krusei E28 after 24 hrs by microdilution broth method; format: functional; conditions: E28, 24 h; outline: as §3
# Pichia kudriavzevii [32] = experiment: Antifungal activity against Candida krusei E28 after 48 hrs by microdilution broth method; format: functional; conditions: E28, 48 h; outline: as §3
# Nakaseomyces glabratus [33] = experiment: Antifungal activity against Candida glabrata 20/I after 24 hrs by microdilution broth method; format: functional; outline: as §3
# Nakaseomyces glabratus [34] = experiment: Antifungal activity against Candida glabrata 20/I after 48 hrs by microdilution broth method; format: functional; outline: as §3
# Trichosporon asahii [35] = experiment: Antifungal activity against Trichosporon asahii 1188 after 24 hrs by microdilution broth method; format: functional; conditions: Trichosporon asahii, 1188, 24 h; outline: as §3
# Trichosporon asahii [36] = experiment: Antifungal activity against Trichosporon asahii 1188 after 48 hrs by microdilution broth method; format: functional; conditions: Trichosporon asahii, 1188, 48 h; outline: as §3
# Aspergillus fumigatus [37] = experiment: Antifungal activity against Aspergillus fumigatus 231 after 24 hrs by microdilution broth method; format: functional; conditions: Aspergillus fumigatus, 231, 24 h; outline: as §3
# Aspergillus fumigatus [38] = experiment: Antifungal activity against Aspergillus fumigatus 231 after 48 hrs by microdilution broth method; format: functional; conditions: Aspergillus fumigatus, 231, 48 h; outline: as §3
# Lichtheimia corymbifera [39] = experiment: Antifungal activity against Absidia corymbifera 272 after 24 hrs by microdilution broth method; format: functional; conditions: Lichtheimia corymbifera, 272, 24 h; outline: as §3
# Lichtheimia corymbifera [40] = experiment: Antifungal activity against Absidia corymbifera 272 after 48 hrs by microdilution broth method; format: functional; conditions: Lichtheimia corymbifera, 272, 48 h; outline: as §3
# [41] = tested on: Trichophyton mentagrophytes; experiment: Antifungal activity against Trichophyton mentagrophytes 445 after 24 hrs by microdilution broth method; format: functional; conditions: Trichophyton mentagrophytes, 445, 24 h
# [42] = tested on: Trichophyton mentagrophytes; experiment: Antifungal activity against Trichophyton mentagrophytes 445 after 48 hrs by microdilution broth method; format: functional; conditions: Trichophyton mentagrophytes, 445, 48 h
# HepG2 = experiment: Cytotoxicity against human HepG2 cells after 24 hrs […]; format: cell-based; conditions: HepG2, 24 h
# [43] = Selectivity index, ratio of CI50 for human HepG2 cells to MIC100 for Mycobacterium tuberculosis H37Rv 331/88
smiles,measurement,setting,value
O=C(Nc1cccc(C(F)(F)F)c1)c1ccc([N+](=O)[O-])cc1O,MIC,[1],8 µM
same,MIC,[2],8 µM
same,MIC,Mycobacterium avium [3],62.5 µM
same,MIC,Mycobacterium avium [4],62.5 µM
same,MIC,Mycobacterium kansasii [5],8 µM
same,MIC,Mycobacterium kansasii [6],16 µM
same,MIC,Mycobacterium kansasii [7],16 µM
same,MIC,Mycobacterium kansasii [8],8 µM
same,MIC,Mycobacterium kansasii [9],16 µM
same,MIC,Mycobacterium kansasii [10],16 µM
same,MIC,Staphylococcus aureus [11],3.9 µM
same,MIC,Staphylococcus aureus [12],3.9 µM
same,MIC,Staphylococcus aureus [13],1.95 µM
same,MIC,Staphylococcus aureus [14],1.95 µM
same,MIC,[15],1.95 µM
same,MIC,[16],7.81 µM
same,MIC,Enterococcus sp. [17],250 µM
same,MIC,Enterococcus sp. [18],500 µM
same,MIC,Escherichia coli [19],500 µM
same,MIC,Escherichia coli [20],500 µM
same,MIC,Klebsiella pneumoniae [21],500 µM
same,MIC,Klebsiella pneumoniae [22],500 µM
same,MIC,Klebsiella pneumoniae [23],> 500 µM
same,MIC,Klebsiella pneumoniae [24],> 500 µM
same,MIC,Pseudomonas aeruginosa [25],> 500 µM
same,MIC,Pseudomonas aeruginosa [26],> 500 µM
same,MIC,Candida albicans [27],> 500 µM
same,MIC,Candida albicans [28],> 500 µM
same,MIC,Candida tropicalis [29],> 500 µM
same,MIC,Candida tropicalis [30],> 500 µM
same,MIC,Pichia kudriavzevii [31],250 µM
same,MIC,Pichia kudriavzevii [32],> 500 µM
same,MIC,Nakaseomyces glabratus [33],> 500 µM
same,MIC,Nakaseomyces glabratus [34],> 500 µM
same,MIC,Trichosporon asahii [35],62.5 µM
same,MIC,Trichosporon asahii [36],250 µM
same,MIC,Aspergillus fumigatus [37],500 µM
same,MIC,Aspergillus fumigatus [38],> 500 µM
same,MIC,Lichtheimia corymbifera [39],500 µM
same,MIC,Lichtheimia corymbifera [40],> 500 µM
same,MIC,[41],> 500 µM
same,MIC,[42],> 500 µM
same,pIC50,HepG2,5.55
same,Selectivity Index,[43],0.35
O=C(Nc1ccc(C(F)(F)F)cc1)c1ccc([N+](=O)[O-])cc1O,MIC,[1],2 µM
same,MIC,[2],4 µM
same,MIC,Mycobacterium avium [3],32 µM
same,MIC,Mycobacterium avium [4],32 µM
same,MIC,Mycobacterium kansasii [5],2 µM
same,MIC,Mycobacterium kansasii [6],4 µM
same,MIC,Mycobacterium kansasii [7],8 µM
same,MIC,Mycobacterium kansasii [8],4 µM
same,MIC,Mycobacterium kansasii [9],8 µM
same,MIC,Mycobacterium kansasii [10],8 µM
same,MIC,Staphylococcus aureus [11],7.81 µM
same,MIC,Staphylococcus aureus [12],7.81 µM
same,MIC,Staphylococcus aureus [13],1.95 µM
same,MIC,Staphylococcus aureus [14],1.95 µM
same,MIC,[15],1.95 µM
same,MIC,[16],7.81 µM
same,MIC,Enterococcus sp. [17],250 µM
same,MIC,Enterococcus sp. [18],250 µM
same,MIC,Escherichia coli [19],500 µM
same,MIC,Escherichia coli [20],500 µM
same,MIC,Klebsiella pneumoniae [21],500 µM
same,MIC,Klebsiella pneumoniae [22],500 µM
same,MIC,Klebsiella pneumoniae [23],500 µM
same,MIC,Klebsiella pneumoniae [24],500 µM
same,MIC,Pseudomonas aeruginosa [25],> 500 µM
same,MIC,Pseudomonas aeruginosa [26],> 500 µM
same,MIC,Candida albicans [27],250 µM
same,MIC,Candida albicans [28],250 µM
same,MIC,Candida tropicalis [29],250 µM
same,MIC,Candida tropicalis [30],250 µM
same,MIC,Pichia kudriavzevii [31],62.5 µM
same,MIC,Pichia kudriavzevii [32],125 µM
same,MIC,Nakaseomyces glabratus [33],125 µM
same,MIC,Nakaseomyces glabratus [34],250 µM
same,MIC,Trichosporon asahii [35],31.2 µM
same,MIC,Trichosporon asahii [36],31.2 µM
same,MIC,Aspergillus fumigatus [37],31.2 µM
same,MIC,Aspergillus fumigatus [38],31.2 µM
same,MIC,Lichtheimia corymbifera [39],31.2 µM
same,MIC,Lichtheimia corymbifera [40],62.5 µM
same,MIC,[41],62.5 µM
same,MIC,[42],125 µM
same,pIC50,HepG2,5.92
same,Selectivity Index,[43],0.3
